This note sets out measurements from ChEMBL document CHEMBL1156205, “Synthesis and antibacterial activity of new 9-O-arylpropenyloxime ketolides” (2010).

For orientation: MIC means the lowest concentration that inhibits growth of the organism. Usually MIC50 stands for the lowest concentration that inhibits either 50% of growth or 50% of the strains tested, depending on the study. A high value points to weaker potency.

Common to all, as to type: functional
The test system of assay [1] is Staphylococcus aureus. The assay can be described thus: Antibacterial activity against methicillin-susceptible Staphylococcus aureus ATCC 29213 by agar dilution method. In outline: (§1)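 MIC determined by agar dilution on Mueller–Hinton agar against reference strains.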
(In agar dilution the substance is mixed into plates at graded concentrations.)

The test system of assay [2] is Streptococcus pneumoniae. Put plainly: Antibacterial activity against penicillin intermediate-resistant Streptococcus pneumoniae isolate I2 by agar dilution method. In outline: (§2)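 MIC determined by agar dilution on Mueller–Hinton agar against clinically isolated penicillin-intermediate-resistant S. pneumoniae.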
For assay [3], the system named is Streptococcus pneumoniae. The assay can be described thus: Antibacterial activity against penicillin-susceptible Streptococcus pneumoniae isolate S1 by agar dilution method. In a few lines:
(§3)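 MIC measured by agar dilution on Mueller–Hinton agar. Strains were a reference culture and clinically isolated strains. The pneumococcal isolates were penicillin-susceptible clinical isolates.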

Assay [4] has as its system Staphylococcus aureus. The assay can be described thus: Antibacterial activity against methicillin-susceptible Staphylococcus aureus isolate 1 by agar dilution method. In a few lines: (§4)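 MIC determined by agar dilution on Mueller–Hinton agar against clinically isolated methicillin-susceptible S. aureus.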
The test system of assay [5] is Streptococcus pneumoniae. Put plainly: Antibacterial activity against Streptococcus pneumoniae ATCC 49619 by agar dilution method. The settings on record: ATCC49619. In outline: as §1
Assay [6] has as its system Streptococcus pneumoniae. Put plainly: Antibacterial activity against penicillin-susceptible Streptococcus pneumoniae isolate S2 by agar dilution method. In a few lines: as §3
Assay [7] concerns Staphylococcus aureus. The assay can be described thus: Antibacterial activity against methicillin-resistant Staphylococcus aureus 2 by agar dilution method. In a few lines:
(§5)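 MIC determined by agar dilution on Mueller–Hinton agar against clinical strains of methicillin-resistant S. aureus.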

Assay [8] relates to Staphylococcus aureus. The assay can be described thus: Antibacterial activity against methicillin-resistant Staphylococcus aureus 3 by agar dilution method. In outline: as §5
Assay [9] deals with Streptococcus pneumoniae. The assay can be described thus: Antibacterial activity against penicillin intermediate-resistant Streptococcus pneumoniae isolate I3 by agar dilution method. In outline:
as §2

Assay [10] relates to Streptococcus pyogenes. The assay can be described thus: Antibacterial activity against Streptococcus pyogenes ATCC 8668 by agar dilution method. In a few lines:
as §3

Assay [11] concerns Staphylococcus aureus. The assay can be described thus: Antibacterial activity against methicillin-susceptible Staphylococcus aureus isolate 2 by agar dilution method. In outline:
as §4

Assay [12] deals with Staphylococcus aureus. Put plainly: Antibacterial activity against methicillin-resistant Staphylococcus aureus 1 by agar dilution method. In outline: as §5
For assay [13], the system named is Streptococcus pyogenes. The assay can be described thus: Antibacterial activity against Streptococcus pyogenes isolate 1 by agar dilution method. In outline:
as §3

The subject of assay [14] is Staphylococcus aureus. Put plainly: Antibacterial activity against methicillin-susceptible Staphylococcus aureus isolate 3 by agar dilution method. In a few lines:
as §4

Assay [15] concerns Streptococcus pneumoniae. The assay can be described thus: Antibacterial activity against penicillin intermediate-resistant Streptococcus pneumoniae isolate I1 by agar dilution method. In outline: as §2
Assay [16] concerns Streptococcus pyogenes. Put plainly: Antibacterial activity against Streptococcus pyogenes isolate 3 by agar dilution method. In a few lines: as §3
Assay [17] deals with Streptococcus pyogenes. The assay can be described thus: Antibacterial activity against Streptococcus pyogenes isolate 2 by agar dilution method. In outline: as §3

Structures are written as SMILES. ≈ marks a conversion by molar mass, not a printed value.

As for `CC[C@H]1OC(=O)[C@H](C)C(=O)[C@H](C)[C@@H](O[C@@H]2O[C@H](C)C[C@H](N(C)C)[C@H]2O)[C@](C)(OC)C[C@@H](C)/C(=N\OC/C=C/c2cccc(C3OCCO3)c2)[C@H](C)[C@@H](O)[C@]1(C)O`, the MIC in the assay on Staphylococcus aureus [1] is 0.5 µg/mL (≈ 0.632 µM); against Streptococcus pneumoniae [2], 0.25 µg/mL (≈ 0.316 µM); in the assay with Streptococcus pneumoniae [3] it was 0.06 µg/mL (≈ 0.0759 µM); with Staphylococcus aureus [4], 1 µg/mL (≈ 1.26 µM); against Streptococcus pneumoniae [5] it was 0.25 µg/mL (≈ 0.316 µM); against Streptococcus pneumoniae [6], 0.06 µg/mL (≈ 0.0759 µM). In addition, the minimum inhibitory concentration (MIC) came out at 128 µg/mL (≈ 162 µM) with Staphylococcus aureus [7]; 1 µg/mL (≈ 1.26 µM) in the assay on Staphylococcus aureus [8]; 0.25 µg/mL (≈ 0.316 µM) in the assay with Streptococcus pneumoniae [9]; 0.25 µg/mL (≈ 0.316 µM) in the assay with Streptococcus pyogenes [10]; 1 µg/mL (≈ 1.26 µM) against Staphylococcus aureus [11]; 128 µg/mL (≈ 162 µM) against Staphylococcus aureus [12]. The MIC was 0.06 µg/mL (≈ 0.0759 µM) in the assay on Streptococcus pyogenes [13]; 0.5 µg/mL (≈ 0.632 µM) against Staphylococcus aureus [14]; 64 µg/mL (≈ 80.9 µM) in the assay with Streptococcus pneumoniae [15]; 0.25 µg/mL (≈ 0.316 µM) in the assay on Streptococcus pyogenes [16]; 0.25 µg/mL (≈ 0.316 µM) against Streptococcus pyogenes [17].
As for `CC[C@H]1OC(=O)[C@H](C)C(=O)[C@H](C)[C@@H](O[C@@H]2O[C@H](C)C[C@H](N(C)C)[C@H]2O)[C@](C)(OC)C[C@@H](C)/C(=N\OC/C=C/c2ccc(OC)c(OC)c2)[C@H](C)[C@@H](O)[C@]1(C)O`, the minimal inhibitory concentration (MIC) against Staphylococcus aureus [1] came out at 1 µg/mL (≈ 1.28 µM); against Streptococcus pneumoniae [2], 0.5 µg/mL (≈ 0.642 µM); in the assay on Streptococcus pneumoniae [3] it was 0.06 µg/mL (≈ 0.077 µM); with Staphylococcus aureus [4], 0.5 µg/mL (≈ 0.642 µM); against Streptococcus pneumoniae [5], 0.25 µg/mL (≈ 0.321 µM); against Streptococcus pneumoniae [6], 0.06 µg/mL (≈ 0.077 µM). Moreover, the MIC against Staphylococcus aureus [7] is 128 µg/mL (≈ 164 µM); against Staphylococcus aureus [8] it was 1 µg/mL (≈ 1.28 µM); with Streptococcus pneumoniae [9], 0.5 µg/mL (≈ 0.642 µM); in the assay on Streptococcus pyogenes [10] it was 0.25 µg/mL (≈ 0.321 µM); in the assay on Staphylococcus aureus [11], 1 µg/mL (≈ 1.28 µM); in the assay on Staphylococcus aureus [12], 128 µg/mL (≈ 164 µM). The MIC worked out at 0.06 µg/mL (≈ 0.077 µM) with Streptococcus pyogenes [13]; 1 µg/mL (≈ 1.28 µM) with Staphylococcus aureus [14]; 32 µg/mL (≈ 41.1 µM) in the assay with Streptococcus pneumoniae [15]; 0.25 µg/mL (≈ 0.321 µM) against Streptococcus pyogenes [16]; 0.25 µg/mL (≈ 0.321 µM) in the assay on Streptococcus pyogenes [17].
For the molecule `CC[C@H]1OC(=O)[C@H](C)C(=O)[C@H](C)[C@@H](O[C@@H]2O[C@H](C)C[C@H](N(C)C)[C@H]2O)[C@](C)(OC)C[C@@H](C)/C(=N\OC/C=C/c2ccc3c(c2)OCO3)[C@H](C)[C@@H](O)[C@]1(C)O`, the minimum inhibitory concentration (MIC) came to 1 µg/mL (≈ 1.31 µM) in the assay with Staphylococcus aureus [1]; 0.25 µg/mL (≈ 0.328 µM) against Streptococcus pneumoniae [2]; 0.06 µg/mL (≈ 0.0786 µM) with Streptococcus pneumoniae [3]; 1 µg/mL (≈ 1.31 µM) with Staphylococcus aureus [4]; 0.25 µg/mL (≈ 0.328 µM) against Streptococcus pneumoniae [5]; 0.06 µg/mL (≈ 0.0786 µM) in the assay on Streptococcus pneumoniae [6]. In addition, the minimal inhibitory concentration (MIC) was 128 µg/mL (≈ 168 µM) with Staphylococcus aureus [7]; 1 µg/mL (≈ 1.31 µM) against Staphylococcus aureus [8]; 0.25 µg/mL (≈ 0.328 µM) in the assay with Streptococcus pneumoniae [9]; 0.25 µg/mL (≈ 0.328 µM) in the assay on Streptococcus pyogenes [10]; 0.5 µg/mL (≈ 0.655 µM) against Staphylococcus aureus [11]; 128 µg/mL (≈ 168 µM) with Staphylococcus aureus [12]. For the same molecule, the minimal inhibitory concentration (MIC) against Streptococcus pyogenes [13] was determined as 0.06 µg/mL (≈ 0.0786 µM); in the assay with Staphylococcus aureus [14], 0.5 µg/mL (≈ 0.655 µM); with Streptococcus pneumoniae [15], 64 µg/mL (≈ 83.9 µM); with Streptococcus pyogenes [16], 0.25 µg/mL (≈ 0.328 µM); with Streptococcus pyogenes [17], 0.25 µg/mL (≈ 0.328 µM).
`CC[C@H]1OC(=O)[C@H](C)[C@@H](O[C@H]2C[C@@](C)(OC)[C@@H](O)[C@H](C)O2)[C@H](C)[C@@H](O[C@@H]2O[C@H](C)C[C@H](N(C)C)[C@H]2O)[C@](C)(O)C[C@@H](C)C(=O)[C@H](C)[C@@H](O)[C@]1(C)O` [ERYTHROMYCIN]: the MIC50 in the assay with Streptococcus pneumoniae [2], against Streptococcus pneumoniae [9] and in the assay with Streptococcus pneumoniae [15] was greater than 128 µM throughout.
`CC[C@H]1OC(=O)[C@H](C)C(=O)[C@H](C)[C@@H](O[C@@H]2O[C@H](C)C[C@H](N(C)C)[C@H]2O)[C@](C)(OC)C[C@@H](C)/C(=N\OC/C=C/c2ccc(OC)cc2)[C@H](C)[C@@H](O)[C@]1(C)O`: the MIC was 2 µg/mL (≈ 2.67 µM) in the assay on Staphylococcus aureus [1]; 0.5 µg/mL (≈ 0.668 µM) in the assay with Streptococcus pneumoniae [2]; 0.25 µg/mL (≈ 0.334 µM) with Streptococcus pneumoniae [3]; 2 µg/mL (≈ 2.67 µM) in the assay on Staphylococcus aureus [4]; 0.5 µg/mL (≈ 0.668 µM) with Streptococcus pneumoniae [5]; 0.25 µg/mL (≈ 0.334 µM) in the assay with Streptococcus pneumoniae [6]. For the same molecule, the MIC against Staphylococcus aureus [7] turned out to be 126 µg/mL (≈ 168 µM); in the assay on Staphylococcus aureus [8], 2 µg/mL (≈ 2.67 µM); against Streptococcus pneumoniae [9], 0.5 µg/mL (≈ 0.668 µM); against Streptococcus pyogenes [10], 0.5 µg/mL (≈ 0.668 µM); in the assay on Staphylococcus aureus [11], 1 µg/mL (≈ 1.34 µM); against Staphylococcus aureus [12], 128 µg/mL (≈ 171 µM). The minimum inhibitory concentration (MIC) in the assay on Streptococcus pyogenes [13] turned out to be 0.25 µg/mL (≈ 0.334 µM); in the assay with Staphylococcus aureus [14], 1 µg/mL (≈ 1.34 µM); in the assay with Streptococcus pneumoniae [15], 64 µg/mL (≈ 85.5 µM); against Streptococcus pyogenes [16], 0.5 µg/mL (≈ 0.668 µM); in the assay on Streptococcus pyogenes [17] it was 0.5 µg/mL (≈ 0.668 µM).
